RAM network inh: inhibitors of the yeast RAM network; 190,000 tested, 1.8% active; AID 868; S. cerevisiae dse1pr::URA3 reporter, 5-FOA growth OD615, 2 d; analog-sensitive cbk1-as2 kinase mutant strain; inhibition, % at 50 µM;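 active = inhibition above a set limit, 3 SD over mean compound inhibition, cut at about 8.4% in these data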;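 note: 0% = DMSO-only wells with no growth and 100% = 10 µM 1-NA-PP1 full growth; inhibition rescues growth on 5-FOA so higher OD means more RAM inhibition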
Yeast growth inh: reduces growth of yeast BB579 in restrictive medium. S. cerevisiae BB579 growth, OD615, 48 h. inhibition, % at 10 µM. 140,000 tested, 0.51% active;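 active = inhibition above a set limit, 3 SD over the mean compound inhibition, cut at about 44% in these data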
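Assay system – yeast BB579 (DeaD) · Dosing – single compound dose of 10 µM, 0.25% DMSO final · Detection – OD615 turbidity measurement · Buffer or medium – CSMM-D restrictive synthetic medium containing dextrose (glucose) · Benchmarks – positive control amphotericin B 10 µg/mL · Incubation – 48 h exposure, 30 °C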
Insulin prom inh: TRM-6 insulin promoter activity inhibition; 130,000 tested, 0.9% active; TRM-6 cells, insulin promoter-eGFP reporter, imaging; reporter expression induced with tamoxifen; inhibition, % at 2 µM;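 active = inhibition above the mean plus 3 SD, with well images judged a real hit on visual review, cut at about 60% in these data, passing the limit was not always enough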
Efa HMGR inh: E. faecalis class II HMG-CoA reductase inhibition | purified E. faecalis HMGR, NADPH absorbance 340 nm kinetic | inhibition, % at 10 µM | 190,000 tested, 0.41% active;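 active = inhibition above a set limit, the median over all tested compounds plus 3 SD, cut at about 9.5% in these data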;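 note: enzyme runs in reverse so mevalonate oxidation gives rising NADPH absorbance; 0% = complete reaction with DMSO and 100% = background rate lacking mevalonate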
Yeast lifespan up: yeast lifespan extension; S. cerevisiae growth with nicotinamide, OD615; deaD strain in restrictive glucose medium; inhibition of the nicotinamide effect, % at 10 µM; 130,000 tested, 0.68% active; AID 775;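 active = inhibition above a set limit, placed 3 SD over the median of all compounds, cut at about 26% in these data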;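 note: 0% = nicotinamide-treated wells and 100% = cells grown without nicotinamide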
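Buffer or medium: CSMM-D glucose medium, restrictive; test system: modified budding yeast, DeaD strain; compound: single dose 10 µM compound, 0.25% DMSO; schedule: culture preincubation 4 h, compound exposure 48 h, both 30 °C; detection: optical density (absorbance) at 615 nm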
RAM efflux-def: restores 5-FOA growth of efflux-deficient yeast; S. cerevisiae efflux-deficient reporter strain, 5-FOA growth OD615, 2 days; max inhibition, %; shares compounds with RAM network inh; 1,200 tested, under 10 active; call rule not given here;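 note: plate controls were vehicle for no effect and reference inhibitor for full effect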
* = called active by the depositor; / = not tested or not shown. In the library only some 3.7% were active in any assay of this set; here they are far more common.

SMILES	RAM network inh	Yeast growth inh	Insulin prom inh	Efa HMGR inh	Yeast lifespan up	RAM efflux-def
CCc1ccc(-c2cc(C(F)(F)F)n3nc(C(=O)Nc4c(C)nn(Cc5ccc(F)cc5)c4C)cc3n2)s1	6	-51	-23	-2	9	/
CNC(=S)N1N=C(c2ccc(C)cc2)CC1c1ccc(Br)cc1 (stereo not given)	21*	-56	27	-9	-6	2
O=C(COC(=O)CCCN1C(=O)c2cccc3cccc(c23)C1=O)Nc1cccc(C(F)(F)F)c1	12*	-49	7	-2	3	3
Cc1ccc(S(=O)(=O)N2CCC(=O)N(C(COCc3cccc(C(F)(F)F)c3)C(C)C)CC2)cc1 (stereo not given)	13*	-23	-140	-4	2	2
Cc1ccc(CNC(=O)CNS(=O)(=O)c2ccc3nc(C)sc3c2)cc1	4	/	/	-6	/	/
Brc1ccc(-c2csc(N3CCc4ccccc4C3)n2)cc1	15*	-46	-16	-1	-6	5
CSc1ccccc1NC(=O)CN(c1cc(C)cc(C)c1)S(C)(=O)=O	-1	-35	-36	-3	-3	/
Clc1ccc2c(NCc3ccccn3)ncnc2c1	0	22	71	-3	-10	/
O=C(OC(c1ccc(NS(=O)(=O)c2ccccc2)cc1)(C(F)(F)F)C(F)(F)F)c1ccccc1	13*	-15	58	-4	10	2
O=C(COC(=O)c1cccnc1Cl)Nc1nc(-c2ccccc2)cs1	1	-18	/	-7	-7	/
O=C(CNC(=S)N(Cc1ccccc1)Cc1ccccc1F)NCCc1ccc(Cl)cc1	36*	/	33	-3	/	3
CC[C@@H](C)C(NC(=O)OC(C)(C)C)c1cn([C@@H](Cc2ccc(O)cc2)C(=O)N2CCN(C(=O)OC(C)(C)C)CC2)nn1 (stereo not given in full)	1	/	/	-8	/	/
COc1ccc(Nc2nc(C(C)(C)C)nc3c2nnn3Cc2ccccc2Cl)cc1OC	/	/	-197	/	/	/
CC(NC(=O)Cc1cccs1)c1ccccc1 (stereo not given)	0	/	/	-3	/	/
Cc1ccc(Cc2nnc3n(-c4cccc(C)c4)nc(C(=O)c4ccccc4)n3c2=O)cc1	15*	-15	-25	-5	/	2
COc1ccc(CCNC(=O)CSc2nc(-c3ccco3)cc(C(F)(F)F)n2)cc1OC	0	14	36	-2	-8	/
O=c1nc(Nc2ccccc2)sc2ccc([N+](=O)[O-])cc12	0	-39	/	0	0	/
Cc1cccc(/C=C2\Oc3cc(OS(C)(=O)=O)ccc3C2=O)c1	12*	-37	-6	-11	-6	4
CCN(CC)S(=O)(=O)c1ccc(N2CCOCC2)c(NC(=O)CCC2CCCCC2)c1	14*	-30	13	-1	3	2
CCCSC1=N/C(=C/c2ccsc2)C(=O)N1c1ccccc1	12*	-26	0	-3	-1	1
CCCCn1c(SCC(=O)Nc2ccccc2C(F)(F)F)nc2ccsc2c1=O	11*	-11	5	-1	-2	3
S=C(c1ccc(-c2cc(Cl)ccc2Cl)o1)N1CCCCC1	12*	-47	4	-7	-3	1
O=C(/C=C/c1ccc(-c2ccccc2)o1)c1ccccc1	11*	-16	-17	0	7	7
CCOc1ccccc1NC(=O)C(OC(=O)c1cc(C)oc1C)c1ccccc1 (stereo not given)	14*	-28	-6	-8	0	5
COC(=O)[C@@H]1CC[C@H](C)[C@@H](c2ccc(C)cc2)N1C(=O)c1ccc(/C=N/OC[C@@H](O)COCc2ccco2)cc1	15*	-26	-10	2	5	2
SMILES	RAM network inh	Yeast growth inh	Insulin prom inh	Efa HMGR inh	Yeast lifespan up	RAM efflux-def
CSc1ccccc1NC(=O)c1ccccc1N(Cc1ccccc1)S(C)(=O)=O	1	-24	24	-2	5	/
CCCOc1ccc(-c2nc(C#N)c(N3CCN(C)CC3)o2)cc1	0	-3	35	-1	-28	/
COc1ccccc1N1C(=O)C2C(c3ccc(F)cc3)NN(C(=O)c3ccc(C)cc3)C2C1=O (stereo not given)	1	/	/	1	/	/
CCOC(=O)CSc1nc(C(C)(C)C)nc2ccccc12	0	/	5	5	/	/
O=C1NCCCc2c1oc1ccc(O)cc21	0	-7	/	-6	-7	/
Cc1cccc(/C=C\c2nc3ccccc3c(=O)[nH]2)c1	11*	-46	21	0	-7	2
N#Cc1c(N)n(CCOC(=O)c2cccc([N+](=O)[O-])c2)c2nc3ccccc3nc12	12*	-40	2	-7	0	6
Cc1ccc(CSCCNC(=O)c2ccc(N(C)S(=O)(=O)c3ccccc3)cc2)cc1	18*	-57	-38	1	6	4
CCCN(CCC)S(=O)(=O)c1ccc(Cl)c([N+](=O)[O-])c1	0	/	/	0	/	/
COc1ccc(/C=C/C(=O)c2sc(-c3ccccc3)nc2C)cc1	13*	-50	/	0	-4	1
COc1ccc(C(=O)Nc2ccc(S(=O)(=O)Nc3onc(C)c3C)cc2)c(OC)c1	4	/	/	-2	/	/
COc1ccc(C(=O)/C=C/c2ccc(O)cc2)c(O)c1CC=C(C)C	24*	-27	14	3	-7	2
CCCCn1c(SCC(=O)Nc2nccs2)nc2ccccc2c1=O	3	-58	17	-1	-19	/
O=C(O)c1cc(Sc2ccc(Br)cc2)nc2ccccc12	11*	/	/	-2	/	3
O=C(NC1CCCCC1)C(c1cccnc1)N(CCc1ccccc1)C(=O)Cc1cccs1 (stereo not given)	2	-11	-53	1	-2	/
CCc1cc2c(Sc3nc4ccccc4s3)ncnc2s1	13*	2	/	-3	-15	2
CN1CCN(C(=O)C2=C[C@@H](c3csc4ccccc34)C[C@@H](OCc3ccc(CO)cc3)O2)CC1	0	/	/	-4	/	/
CCCCNc1nc(N)nc(-c2cc(Cl)ccc2O)n1	-1	8	15	-1	-1	/
O=C(OC(C(=O)Nc1cccc(C(F)(F)F)c1)c1ccccc1)C1CCCCC1 (stereo not given)	14*	-31	13	-1	0	2
CC(C)NC(=O)CN1CCN(Cc2nc(C(c3ccccc3)c3ccccc3)no2)CC1	0	/	/	-7	/	/
CC1CCCCC1NC(=O)COC(=O)COc1ccccc1Cl (stereo not given)	5	/	-100	0	/	/
COC(=O)C1=C(C)N(C)C(C)=C(C(=O)OC)C1c1ccc(C(=O)OC)cc1	0	-33	-19	-3	-7	/
O=C(/C=C/c1ccccc1)N1CCN(c2cccc(Cl)n2)CC1	12*	-36	-14	-6	-6	4
CCCCSC1=N/C(=C/c2ccsc2)C(=O)N1c1ccccc1	16*	-15	6	-5	0	3
CN(C)c1ccc(NC(=O)CSCc2nc3c(nnn3Cc3ccc(F)cc3)c(=O)[nH]2)cc1	2	-77	-33	-4	-3	/

Screens deposited in PubChem by several laboratories.
